Counter-ions that a name gives are not always drawn. Like-named read-outs stand apart in the source and are kept apart here.
What was measured:
NET = NET (Homo sapiens, UniProt P23975); test: NIMH PDSP radioligand binding, NET; details: 10 μM; N = 1 in quadruplicate
Summary of the method: (§1)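 Outsourced screen run by the NIMH Psychoactive Drug Screening Program across a broad target panel. Test compound at 10 μM; read-out was % inhibition of binding of a radiolabelled ligand specific to each target. Single experiment (N = 1) run in quadruplicate, with the averaged value reported.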

adrenergic receptors = test: NIMH PDSP radioligand binding, adrenergic receptors; details: 10 μM; N = 1 in quadruplicate
Summary of the method: as §1

sigma 1 = test: NIMH PDSP radioligand binding, sigma 1; details: 10 μM; N = 1 in quadruplicate
Summary of the method: as §1

DAT = DAT (Homo sapiens, UniProt Q01959); test: NIMH PDSP radioligand binding, DAT; details: 10 μM; N = 1 in quadruplicate
DAT, sequence (Q01959 whole entry, species assumed): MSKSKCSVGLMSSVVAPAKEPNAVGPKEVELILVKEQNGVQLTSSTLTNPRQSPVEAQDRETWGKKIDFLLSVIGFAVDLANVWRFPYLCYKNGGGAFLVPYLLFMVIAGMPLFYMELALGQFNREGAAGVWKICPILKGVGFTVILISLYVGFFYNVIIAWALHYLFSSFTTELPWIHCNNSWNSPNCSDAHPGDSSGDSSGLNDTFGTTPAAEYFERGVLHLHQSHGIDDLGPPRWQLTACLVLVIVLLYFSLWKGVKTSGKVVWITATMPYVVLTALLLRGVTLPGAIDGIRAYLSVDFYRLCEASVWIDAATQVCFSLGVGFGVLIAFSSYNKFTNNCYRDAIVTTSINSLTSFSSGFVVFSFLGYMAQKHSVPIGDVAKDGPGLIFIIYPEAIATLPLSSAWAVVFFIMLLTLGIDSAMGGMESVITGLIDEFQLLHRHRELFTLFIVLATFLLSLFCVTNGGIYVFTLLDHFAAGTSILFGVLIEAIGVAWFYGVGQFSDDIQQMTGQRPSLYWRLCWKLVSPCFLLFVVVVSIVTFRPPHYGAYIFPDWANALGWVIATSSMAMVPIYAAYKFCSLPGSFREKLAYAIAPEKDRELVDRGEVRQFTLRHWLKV
Summary of the method: as §1

5-HT3 receptors = target: T1, 5-HT3 receptors (Homo sapiens, UniProt P46098); test: NIMH PDSP radioligand binding, 5-HT3; details: 10 μM; N = 1 in quadruplicate
T1 sequence (P46098 24-478): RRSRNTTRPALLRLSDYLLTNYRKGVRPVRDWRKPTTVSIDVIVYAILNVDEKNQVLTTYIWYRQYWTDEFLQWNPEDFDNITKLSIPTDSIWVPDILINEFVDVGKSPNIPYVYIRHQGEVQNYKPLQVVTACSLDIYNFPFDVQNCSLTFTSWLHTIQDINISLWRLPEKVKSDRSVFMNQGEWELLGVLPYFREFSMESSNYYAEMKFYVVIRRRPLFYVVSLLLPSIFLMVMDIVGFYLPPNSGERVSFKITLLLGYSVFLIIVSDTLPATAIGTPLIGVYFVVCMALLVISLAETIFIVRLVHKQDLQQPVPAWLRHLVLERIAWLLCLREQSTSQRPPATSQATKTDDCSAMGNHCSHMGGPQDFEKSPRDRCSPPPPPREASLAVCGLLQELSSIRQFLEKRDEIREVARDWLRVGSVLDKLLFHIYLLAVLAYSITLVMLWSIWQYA
Summary of the method: as §1

5-HT2B = 5-HT2B (Homo sapiens, UniProt P41595); test: NIMH PDSP radioligand binding, 5-HT2B; details: 10 μM; N = 1 in quadruplicate
5-HT2B, sequence (P41595 whole entry, species assumed): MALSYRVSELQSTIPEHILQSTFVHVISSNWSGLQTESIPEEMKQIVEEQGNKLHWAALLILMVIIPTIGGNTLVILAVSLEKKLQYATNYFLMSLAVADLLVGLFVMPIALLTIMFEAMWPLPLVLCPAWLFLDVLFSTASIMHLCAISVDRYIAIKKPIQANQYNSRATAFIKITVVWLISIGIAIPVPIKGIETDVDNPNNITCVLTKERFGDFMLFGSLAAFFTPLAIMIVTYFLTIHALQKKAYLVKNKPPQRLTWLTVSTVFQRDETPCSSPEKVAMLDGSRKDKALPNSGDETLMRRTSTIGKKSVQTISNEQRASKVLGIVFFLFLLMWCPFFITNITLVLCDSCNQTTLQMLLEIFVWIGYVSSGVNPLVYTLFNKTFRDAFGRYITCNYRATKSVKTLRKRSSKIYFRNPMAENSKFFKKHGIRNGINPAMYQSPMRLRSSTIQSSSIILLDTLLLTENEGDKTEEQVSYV
Summary of the method: as §1

SERT [1] = target: T2, SERT (Homo sapiens, UniProt P31645); type: cell-based
sigma 2 = test: NIMH PDSP radioligand binding, sigma 2; details: 10 μM; N = 1 in quadruplicate
Summary of the method: as §1

SERT [2] = target: T2, SERT; test: NIMH PDSP radioligand binding, SERT; details: 10 μM; N = 1 in quadruplicate
SERT [3] = target: T2, SERT; test: SERT efflux assay; type: cell-based; details: for SERT efflux, single concentration: 10 μM, normalized to vehicle (0.1% DMSO = 0%) and 100 μM PCA = 100%
Summary of the method: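 hSERT-N1-pEYFP transfected (0.1 μg/well) into HEK293T cells (DMEM, 10% FBS) at seeding, 24 h before assay. In HBSS with 2 mM MgCl2, 2 mM CaCl2 and 5 mM HEPES at 37 °C, cells were loaded with 40 nM [3H]5-HT for 20 min, washed, then exposed 20 min to test compound (final 10 μM–1 nM, 0.1% DMSO). After washing and NaOH lysis, retained radioactivity was scintillation-counted. EC50/Span came from three-parameter log(agonist)-response fits.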

H1 = H1 (Homo sapiens, UniProt P35367); test: NIMH PDSP radioligand binding, H1; details: 10 μM; N = 1 in quadruplicate
H1, sequence (P35367 whole entry): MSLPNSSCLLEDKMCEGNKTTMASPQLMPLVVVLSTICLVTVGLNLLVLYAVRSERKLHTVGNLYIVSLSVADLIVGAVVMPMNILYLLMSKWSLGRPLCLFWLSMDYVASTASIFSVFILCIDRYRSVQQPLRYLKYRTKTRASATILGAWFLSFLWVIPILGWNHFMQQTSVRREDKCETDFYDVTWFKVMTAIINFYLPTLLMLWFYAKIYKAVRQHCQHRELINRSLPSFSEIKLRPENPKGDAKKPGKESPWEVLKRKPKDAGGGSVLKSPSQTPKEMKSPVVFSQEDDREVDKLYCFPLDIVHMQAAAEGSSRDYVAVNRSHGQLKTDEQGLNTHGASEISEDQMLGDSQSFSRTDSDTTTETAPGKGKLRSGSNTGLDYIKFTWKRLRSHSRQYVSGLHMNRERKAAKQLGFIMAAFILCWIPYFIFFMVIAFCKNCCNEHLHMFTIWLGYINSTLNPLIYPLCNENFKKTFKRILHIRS
Summary of the method: as §1

SERT [4] = target: T2, SERT; details: cited from earlier work
SERT-PG^601,602AA = SERT-PG^601,602AA (Homo sapiens, UniProt P31645, G602A/P601A); test: SERT pharmacochaperoning assay; type: cell-based; details: 20 μM, 24 h; normalized to vehicle (0.2% DMSO = 0%) and 20 μM noribogaine = 100%
Summary of the method: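 HEK293T cells (DMEM, 10% FBS) were transfected at seeding with the misfolding SERT-PG601,602AA plasmid (0.1 μg/well) and kept overnight at 37 °C, 5% CO2. They were then exposed 24 h to test compound at a final 20 μM (0.2% DMSO) in fresh medium. Four 10-min washes with supplemented HBSS preceded 10-min uptake of 40 nM [3H]5-HT. Cells were washed, lysed in 10 mM NaOH and scintillation-counted.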

SERT [5] = target: T2, SERT; details: cocaine 10 μM; value taken from a previous report; cited from earlier work
serotonin uptake = details: cited from earlier work
SERT [6] = target: T2, SERT; details: cited from earlier work; remark: listed apart in the source
[7] = concentration-response, compared to UCD0184

NET, sequence (P23975 whole entry): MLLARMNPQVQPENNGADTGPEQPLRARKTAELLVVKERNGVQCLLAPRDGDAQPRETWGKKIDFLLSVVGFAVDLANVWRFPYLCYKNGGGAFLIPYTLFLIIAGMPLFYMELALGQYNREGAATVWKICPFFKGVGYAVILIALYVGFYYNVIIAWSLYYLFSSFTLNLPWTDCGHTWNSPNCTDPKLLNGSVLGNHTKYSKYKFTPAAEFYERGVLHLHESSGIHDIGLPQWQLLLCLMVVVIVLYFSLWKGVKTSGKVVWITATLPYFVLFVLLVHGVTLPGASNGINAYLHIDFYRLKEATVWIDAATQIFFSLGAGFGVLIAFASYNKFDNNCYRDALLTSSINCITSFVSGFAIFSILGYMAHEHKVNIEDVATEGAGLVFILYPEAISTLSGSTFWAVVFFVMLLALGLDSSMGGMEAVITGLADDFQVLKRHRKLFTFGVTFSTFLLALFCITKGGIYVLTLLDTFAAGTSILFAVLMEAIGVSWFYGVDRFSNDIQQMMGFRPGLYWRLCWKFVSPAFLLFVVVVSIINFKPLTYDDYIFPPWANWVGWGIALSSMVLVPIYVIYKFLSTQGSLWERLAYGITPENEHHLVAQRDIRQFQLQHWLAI

Compound | % inhibition of radioligand binding at NET (in words) (NET) | % inhibition of radioligand binding at adrenergic receptors (in words) (adrenergic receptors) | % inhibition of radioligand binding at sigma 1 (in words) (sigma 1) | % inhibition of radioligand binding at DAT (in words) (DAT) | % inhibition of radioligand binding at 5-HT3 (in words) (5-HT3 receptors) | % inhibition of radioligand binding at 5-HT2B (in words) (5-HT2B) | % inhibition of radioligand binding at sigma 2 (in words) (sigma 2) | % inhibition of radioligand binding at SERT (in words) (SERT [2]) | % inhibition of radioligand binding at H1 (in words) (H1) | SERT inhibition, single concentration (SERT [1]) | SERT efflux, single concentration (SERT [3]; HEK293T) | further results
CN1C2C=C(c3c[nH]c4ccc(F)cc34)CC1CC2 (centres unmarked) [UCD0093] | potent ligands | potent ligands | potent ligands | potent ligands | high affinity | potent ligands | potent ligands | substantial binding | potent ligands | – | – | SERT inhibition potency and efficacy (in words) (SERT [1]; [7]): drastically increased SERT inhibition potency; SERT efflux potency and efficacy (in words) (SERT [3]; [7]): minimal effect on SERT efflux
CN1C2C=C(c3c[nH]c4ccccc34)CC1CC2 (centres unmarked) [UCD0184] | potent ligands | potent ligands | potent ligands | potent ligands | high affinity | potent ligands | potent ligands | substantial binding | potent ligands | near full inhibition | appreciable 5-HT efflux | selectivity for SERT over DAT (SERT [4]): approximately 10 fold; selectivity for SERT over NET (SERT [4]): ~100 fold; SERT inhibition Span (Emax) (SERT [1]): 105%; EC50 (SERT [1]; read-out: SERT inhibition EC50, concentration-response, HEK293T): 1100 nM; type of serotonin releasing agent (SRA): full or partial (SERT [3]; SERT-transfected HEK293T cells): full; SERT efflux Span (Emax) (SERT [3]; concentration-response, normalized to vehicle 0% and 100 μM PCA 100%): 75.1%; EC50 (SERT [3]; read-out: SERT efflux EC50, concentration-response, HEK293T): 582 nM; SERT pharmacochaperoning efficacy compared to noribogaine (SERT-PG^601,602AA): did not act as a SERT pharmacochaperone
COC(=O)[C@H]1[C@@H](OC(=O)c2ccccc2)C[C@@H]2CC[C@H]1N2C [cocaine, (−)-cocaine hydrochloride] | – | – | – | – | – | – | – | – | – | – | – | SERT inhibition, single concentration (SERT [5]): ~ 50%
CN1[C@@H]2C[C@@H](OC(=O)[C@H](CO)c3ccccc3)C[C@H]1[C@@H]1O[C@@H]12 [scopolamine, scopolamine hydrobromide trihydrate, reference compound] | – | – | – | – | – | – | – | – | – | meaningful levels of SERT inhibition | – | –
CN1C2CCC1CC(OC(=O)c1ccccc1)C2 (centres unmarked) [tropacocaine] | – | – | – | – | – | – | – | – | – | – | no effect | serotonin uptake inhibition activity relative to cocaine (in words) (serotonin uptake): reduced activity relative to cocaine; SERT binding affinity relative to cocaine (in words) (SERT [6]): reduced activity relative to cocaine

Reference: PMC12398706 (ACS chemical neuroscience, 2025)
